{"source": "ChEMBL document CHEMBL3784969", "about": "“Pharmacokinetics of flutamide in patients with renal insufficiency” (Br J Clin Pharmacol, 1999)", "conditions_in_all_cases": "in vivo", "key": {"Homo sapiens [1]": {"test_system": "Homo sapiens", "assay": "AUClast in patient (3 patients) with renal insufficiency at 250 mg, po assessed as hydroxy flutamide administered as single dose by gas chromatography", "type": "ADME, organism-based", "parameters": "dose 250 mg, time 0 - last, route oral"}, "Homo sapiens [2]": {"test_system": "Homo sapiens", "assay": "Cmax in patient (6 patients) with renal insufficiency assessed as hydroxy flutamide at 250 mg, po administered as single dose 4 hrs prior to hemodialysis treatment measured at starting time of dialysis and post dialysis treatment by gas chromatography", "type": "ADME, organism-based", "parameters": "dose 250 mg, route oral"}, "Homo sapiens [3]": {"test_system": "Homo sapiens", "assay": "Toxicity in patient with renal insufficiency assessed as fatigue at 250 mg, po administered as single dose", "type": "organism-based", "summary_of_the_method": "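26 male subjects in groups by 24 h creatinine clearance (normalized to body surface area): >80, 50–80, 30–49, 5–29, <5 ml min−1 1.73 m−2 on haemodialysis. Given as two 125 mg capsules after a 10 h fast, continued 4 h post-dose. Prescription drugs withheld for the same period. Subjects confined 12 h pre-dose to 48 h post-dose, with adverse events compared across renal-function groups.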"}}, "data": [{"compound": "CC(C)C(=O)Nc1ccc([N+](=O)[O-])c(C(F)(F)F)c1", "note": "[FLUTAMIDE]", "values": [{"measurement": "AUClast", "setting": "Homo sapiens [1]", "value": 6843, "unit": "ng·h/mL"}, {"measurement": "Cmax", "setting": "Homo sapiens [2]", "value": 869, "unit": "ng/mL"}, {"measurement": "Activity", "setting": "Homo sapiens [3]", "value": 12, "unit": "%"}]}]}
